What is called IC50 is the concentration that gives 50% inhibition.

Consider 1 compound from ChEMBL document CHEMBL4428038, “Overcoming chloroquine resistance in malaria: Design, synthesis and structure-activity relationships of novel chemoreversal agents” (Eur J Med Chem, 2016).

Data set [1] deals with Plasmodium falciparum. The data set is described as follows: Intrinsic antimalarial activity against chloroquine-sensitive Plasmodium falciparum HB3 isolate MRA-155 assessed as reduction in parasite viability at 500 nM. Type of data set: functional, organism-based.
Data set [2] is described as follows: Resistance index, ratio of chloroquine IC50 for chloroquine-resistant Plasmodium falciparum K1 isolate MRA-159 CRT CVIET haplotype mutant to chloroquine IC50 for chloroquine-sensitive Plasmodium falciparum 3D7 isolate MRA-102 at 500 nM. The method, boiled down: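 Chloroquine IC50 was measured with the chemoreversal agent fixed at 500 nM in K1 or 7G8 and in sensitive 3D7 (means, n = 3). The resistance ratio is the chloroquine IC50 in K1 or 7G8 divided by the chloroquine IC50 in 3D7.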

The test system of data set [3] is Plasmodium falciparum. The data set is described as follows: Intrinsic antimalarial activity against chloroquine-resistant Plasmodium falciparum NHP4559 harboring CRT K76T mutant assessed as reduction in parasite viability at 500 nM. Type of data set: functional, organism-based.
Data set [4] can be described thus: Permeability of compound incubated for 6 hrs at pH 7.4 by PAMPA. The class given is ADME. The note with it: read-out: Peff. (The PAMPA barrier holds no transporters, so it reflects passive diffusion.)
The test system of data set [5] is Plasmodium falciparum. The data set is described as follows: Intrinsic antimalarial activity against chloroquine-sensitive Plasmodium falciparum 3D7 isolate MRA-102 assessed as reduction in parasite viability at 500 nM. The class given is functional, organism-based.
Data set [6] concerns T1, Chloroquine resistance transporter (Plasmodium falciparum), Q9N623 [K76T].
T1 sequence (whole entry): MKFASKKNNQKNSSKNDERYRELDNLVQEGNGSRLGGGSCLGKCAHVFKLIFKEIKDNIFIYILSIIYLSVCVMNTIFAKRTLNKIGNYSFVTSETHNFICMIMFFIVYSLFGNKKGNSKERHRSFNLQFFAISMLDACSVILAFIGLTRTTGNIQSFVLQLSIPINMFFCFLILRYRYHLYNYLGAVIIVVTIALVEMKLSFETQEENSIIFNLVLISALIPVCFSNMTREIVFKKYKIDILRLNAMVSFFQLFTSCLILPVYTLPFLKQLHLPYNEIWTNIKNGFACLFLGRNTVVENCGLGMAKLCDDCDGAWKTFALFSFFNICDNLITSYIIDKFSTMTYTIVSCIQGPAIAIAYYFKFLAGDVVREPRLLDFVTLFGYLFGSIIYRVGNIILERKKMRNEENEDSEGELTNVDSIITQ
The data set is described as follows: Inhibition of CRT K76T mutant in chloroquine-resistant Plasmodium falciparum NHP4559 assessed as reversal of chloroquine resistance by measuring reduction in chloroquine IC50 at 500 nM relative to chloroquine alone.

Data set [7] can be described thus: Aqueous kinetic solubility of compound in pH 7.4 solution incubated for 24 hrs. Type of data set: physicochemical. The note with it: aqueous solution pH 7.4, pH 7.4; read-out: Kinetic_solubility.
Data set [8] deals with Plasmodium falciparum. The data set is described as follows: Potentiation of chloroquine-induced antimalarial activity against chloroquine-sensitive Plasmodium falciparum 3D7 isolate MRA-102 assessed as reduction in chloroquine IC50 at 500 nM relative to chloroquine alone. The class given is functional.
A short description of data set [9]: Cytotoxicity against human AC10 cells assessed as reduction in cell viability by CellTiter-Glo assay. Type of data set: cell-based. The method, boiled down:
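For TAMH (hepatocyte line) and AC10 (cardiomyocyte line), viability was read by ATP luminescence (CellTiter-Glo), and the value reported is IC50.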
(In ATP-based viability assays light output follows the ATP content of the culture.)

Data set [10] has as its system T1, Chloroquine resistance transporter (Plasmodium falciparum), Q9N623 [K76T]. The experiment in a line: Inhibition of CRT K76T mutant in chloroquine-resistant Plasmodium falciparum Dd2 isolate MRA-156 assessed as reversal of chloroquine resistance by measuring reduction in chloroquine IC50 at 500 nM relative to chloroquine alone.
The nature of data set [11]: Therapeutic index, ratio of IC50 for TAMH to EC50 for chloroquine-resistant Plasmodium falciparum K1 isolate MRA-159 CRT CVIET haplotype mutant. The note with it: mouse, TAMH cells; read-out: Ratio IC50/EC50. The class given is toxicity. The method, boiled down:
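Host-cell IC50 was measured by ATP-luminescence viability assay in TAMH hepatocytes (mean of n = 4 independent determinations) or AC10 cardiomyocytes. Each IC50 was divided by the K1 EC50, the concentration of chemoreversal agent that halves the chloroquine concentration needed for 50% parasite inhibition.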

In data set [12] the test system is Plasmodium falciparum. The data set is described as follows: Intrinsic antimalarial activity against chloroquine/artemisinin-resistant Plasmodium falciparum ARS233 harboring CRT K76T mutant assessed as reduction in parasite viability at 500 nM. The class given is functional, organism-based.

The structures appear in SMILES notation. Activity calls are given as the source filed them. No cut-off for these calls is given here.

Consider `c1ccc(CN[C@@H]2C3CCN(CC3)[C@@H]2Cc2ccccc2)cc1` (relative stereo), for which the outcome in the data set on Plasmodium falciparum [1], with Plasmodium falciparum [3], in the data set on Plasmodium falciparum [5] and with Plasmodium falciparum [12] was inactive. Besides, the Ratio IC50 turned out to be 6.4 in data set [2], 0.47 in data set [6], 1.26 with Plasmodium falciparum [8] and 0.6 in data set [10]. For the same compound, the Papp at 6 h in data set [4] came out at 19.2 ×10⁻⁶ cm/s. Also, in data set [7], the solubility kinetic at 24 h was > 310 µg/mL. Further, the concentration for half-maximal inhibition (IC50) in [9] turned out to be 71.5 µM. Moreover, in data set [11], the selectivity ratio is > 588.
